# Values joined by “and” are separate entries in the source; they are usually repeats but may differ in a detail not shown here. Equal values may be shown once. “Also recorded” adds a separate entry of the source. Read-outs that look alike come from different tables or passages of the source.
# Legend:
# plasma protein = conditions: cited from earlier work
# [1] = Safety assessments and adverse events after single-dose capmatinib; format: in vivo, human; conditions: for AEs, any primary system organ class: regardless of study drug relationship
# Procedure, shortened: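 Single oral 200 mg dose; participants confined from day −1 to day 4. Haematology, chemistry, coagulation and urinalysis at screening, baseline, days 1–2 and end of treatment; vital signs on days 1–3. Triplicate 12-lead ECGs. AEs/SAEs recorded with severity and relatedness, graded per CTCAE v4.03. Phone follow-up at 30 days post-dose.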
# [2] = repeated administration of 400-mg BID tablets; cited from earlier work
# human plasma proteins = test: Plasma protein binding by ultrafiltration, 3 h postdose samples; format: in vitro ADME
# MET = MET inhibitor; cited from earlier work
# [3] = format: in vivo, human
# Procedure, shortened: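 Adults aged 18–75 with hepatic impairment (Child–Pugh A/B/C, also reclassified by NCI Organ Dysfunction Working Group criteria) or normal function, matched on age, weight and sex. Overnight fast (≥10 h), single oral 200 mg (2 × 100 mg tablets), fasting ≥4 h post-dose. Plasma sampled predose to 72 h; parent and metabolite measured by validated LC-MS/MS (LLOQ ~1.00 ng/mL). Noncompartmental analysis; GM ratios vs normal with 90% CIs.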
# [4] = healthy participants, cited from earlier work
# [5] = single oral dose 200 mg, mild, Child–Pugh A (n = 6)
# [6] = single oral dose 200 mg, moderate, Child–Pugh B (n = 8)
# [7] = single oral dose 200 mg, normal (n = 9)
# [8] = single oral dose 200 mg, severe, Child–Pugh C (n = 6)
smiles,measurement,setting,value
CNC(=O)c1ccc(-c2cnc3ncc(Cc4ccc5ncccc5c4)n3n2)cc1F [capmatinib],bound to plasma protein,plasma protein,96%
same,"AEs, any primary system organ class, maximum Grade 1",[1]; all participants (N = 31),5 (16.1) n (%)
same,"AEs, any primary system organ class, maximum Grade 2",[1]; all participants (N = 31),1 (3.2) n (%)
same,Diarrhoea,[1]; all participants (N = 31),1 (3.2) n (%)
same,Dizziness,[1]; all participants (N = 31),1 (3.2) n (%)
same,Ear and labyrinth disorders,[1]; all participants (N = 31),1 (3.2) n (%)
same,Flatulence,[1]; all participants (N = 31),1 (3.2) n (%)
same,Gastrointestinal disorders,[1]; all participants (N = 31),3 (9.7) n (%)
same,General disorders and administration site conditions,[1]; all participants (N = 31),1 (3.2) n (%)
same,Headache,[1]; all participants (N = 31),2 (6.5) n (%)
same,Hypoglycaemia,[1]; all participants (N = 31),1 (3.2) n (%)
same,Medical device site dermatitis,[1]; all participants (N = 31),1 (3.2) n (%)
same,Metabolism and nutrition disorders,[1]; all participants (N = 31),1 (3.2) n (%)
same,Nausea,[1]; all participants (N = 31),2 (6.5) n (%)
same,Nervous system disorders,[1]; all participants (N = 31),2 (6.5) n (%)
same,Vertigo,[1]; all participants (N = 31),1 (3.2) n (%)
same,participants with AEs suspected to be capmatinib related,[1]; all participants (N = 31),9.7%
same,severity of AEs suspected to be capmatinib related,[1]; all participants (N = 31),grade 1
same,deaths and SAEs,[1]; during study treatment and 30-day follow-up,No deaths and SAEs
same,"AEs, any primary system organ class, maximum Grade 1",[1]; mild (n = 7),2 (28.6) n (%)
same,"AEs, any primary system organ class, maximum Grade 2",[1]; mild (n = 7),1 (14.3) n (%)
same,Diarrhoea,[1]; mild (n = 7),0 n (%)
same,Dizziness,[1]; mild (n = 7),0 n (%)
same,Ear and labyrinth disorders,[1]; mild (n = 7),1 (14.3) n (%)
same,Flatulence,[1]; mild (n = 7),0 n (%)
same,Gastrointestinal disorders,[1]; mild (n = 7),0 n (%)
same,General disorders and administration site conditions,[1]; mild (n = 7),1 (14.3) n (%)
same,Headache,[1]; mild (n = 7),1 (14.3) n (%)
same,Hypoglycaemia,[1]; mild (n = 7),1 (14.3) n (%)
same,Medical device site dermatitis,[1]; mild (n = 7),1 (14.3) n (%)
same,Metabolism and nutrition disorders,[1]; mild (n = 7),1 (14.3) n (%)
same,Nausea,[1]; mild (n = 7),0 n (%)
same,Nervous system disorders,[1]; mild (n = 7),1 (14.3) n (%)
same,Vertigo,[1]; mild (n = 7),1 (14.3) n (%)
same,"AEs, any primary system organ class, maximum Grade 1",[1]; moderate (n = 8),2 (25.0) n (%)
same,"AEs, any primary system organ class, maximum Grade 2",[1]; moderate (n = 8),0 n (%)
same,Diarrhoea,[1]; moderate (n = 8),0 n (%)
same,Dizziness,[1]; moderate (n = 8),1 (12.5) n (%)
same,Ear and labyrinth disorders,[1]; moderate (n = 8),0 n (%)
same,Flatulence,[1]; moderate (n = 8),0 n (%)
same,Gastrointestinal disorders,[1]; moderate (n = 8),2 (25.0) n (%)
same,General disorders and administration site conditions,[1]; moderate (n = 8),0 n (%)
same,Headache,[1]; moderate (n = 8),1 (12.5) n (%)
same,Hypoglycaemia,[1]; moderate (n = 8),0 n (%)
same,Medical device site dermatitis,[1]; moderate (n = 8),0 n (%)
same,Metabolism and nutrition disorders,[1]; moderate (n = 8),0 n (%)
same,Nausea,[1]; moderate (n = 8),2 (25.0) n (%)
same,Nervous system disorders,[1]; moderate (n = 8),1 (12.5) n (%)
same,Vertigo,[1]; moderate (n = 8),0 n (%)
same,"AEs, any primary system organ class, maximum Grade 1",[1]; normal (n = 10),0 n (%)
same,"AEs, any primary system organ class, maximum Grade 2",[1]; normal (n = 10),0 n (%)
same,Diarrhoea,[1]; normal (n = 10),0 n (%)
same,Dizziness,[1]; normal (n = 10),0 n (%)
same,Ear and labyrinth disorders,[1]; normal (n = 10),0 n (%)
same,Flatulence,[1]; normal (n = 10),0 n (%)
same,Gastrointestinal disorders,[1]; normal (n = 10),0 n (%)
same,General disorders and administration site conditions,[1]; normal (n = 10),0 n (%)
same,Headache,[1]; normal (n = 10),0 n (%)
same,Hypoglycaemia,[1]; normal (n = 10),0 n (%)
same,Medical device site dermatitis,[1]; normal (n = 10),0 n (%)
same,Metabolism and nutrition disorders,[1]; normal (n = 10),0 n (%)
same,Nausea,[1]; normal (n = 10),0 n (%)
same,Nervous system disorders,[1]; normal (n = 10),0 n (%)
same,Vertigo,[1]; normal (n = 10),0 n (%)
same,"AEs, any primary system organ class",[1]; all participants (N = 31),6 n (%) and 6 (19.4) n (%)
same,"AEs, any primary system organ class",[1]; mild (n = 7),3 (42.9) n (%)
same,"AEs, any primary system organ class",[1]; moderate (n = 8),2 (25.0) n (%)
same,"AEs, any primary system organ class",[1]; normal (n = 10),0 n (%)
same,"AEs, any primary system organ class",[1]; severe (n = 6),1 (16.7) n (%)
same,"AEs, any primary system organ class, maximum Grade 1",[1]; severe (n = 6),1 (16.7) n (%)
same,"AEs, any primary system organ class, maximum Grade 2",[1]; severe (n = 6),0 n (%)
same,Diarrhoea,[1]; severe (n = 6),1 (16.7) n (%)
same,Dizziness,[1]; severe (n = 6),0 n (%)
same,Ear and labyrinth disorders,[1]; severe (n = 6),0 n (%)
same,Flatulence,[1]; severe (n = 6),1 (16.7) n (%)
same,Gastrointestinal disorders,[1]; severe (n = 6),1 (16.7) n (%)
same,General disorders and administration site conditions,[1]; severe (n = 6),0 n (%)
same,Headache,[1]; severe (n = 6),0 n (%)
same,Hypoglycaemia,[1]; severe (n = 6),0 n (%)
same,Medical device site dermatitis,[1]; severe (n = 6),0 n (%)
same,Metabolism and nutrition disorders,[1]; severe (n = 6),0 n (%)
same,Nausea,[1]; severe (n = 6),0 n (%)
same,Nervous system disorders,[1]; severe (n = 6),0 n (%)
same,Vertigo,[1]; severe (n = 6),0 n (%)
same,tolerability,"[1]; single dose, mild, moderate, severe hepatic impairment and normal hepatic function",well tolerated
same,"changes in chemistry parameters, QTcF or other ECG parameters",[1]; single oral dose 200 mg,No clinically relevant changes
same,changes in haematological parameters,[1]; single oral dose 200 mg,Minimal changes
same,steady state GM accumulation ratio,[2],1.4
same,bound to human plasma proteins,"human plasma proteins; 3 hours postdose samples, across all participants",96.7%
same,GM unbound fraction higher vs. normal group,human plasma proteins; severe group,~ 44.8%
same,IC50,MET,0.6 nM
same,"increase in GM AUCinf, AUClast and Cmax vs. normal group","[3]; NCI classification, both mild and moderate groups",26–46%
same,increase in GM AUCinf vs. normal group,"[3]; NCI classification, mild group",26%
same,increase in GM AUClast vs. normal group,"[3]; NCI classification, mild group",27%
same,increase in GM Cmax vs. normal group,"[3]; NCI classification, mild group",35%
same,increase in GM Cmax vs. normal group,"[3]; NCI classification, moderate group",46%
same,AUC(0-inf),"[3]; human, plasma, po, 200 mg, AUCinf, GM, single oral dose 200 mg, normal (n = 9)",6240 ng·h/mL
same,AUC(0-t),"[3]; human, plasma, po, 200 mg, AUClast, GM, single oral dose 200 mg, normal (n = 9)",6190 ng·h/mL
same,Cmax,"[3]; human, plasma, po, 200 mg, Cmax, GM, single oral dose 200 mg, normal (n = 9)",1740 ng/mL
same,Vd/F,"[3]; human, plasma, po, 200 mg, Vz/F, GM, single oral dose 200 mg, normal (n = 9)",483 L
same,half-life,"[3]; human, plasma, po, 200 mg, t½, GM, single oral dose 200 mg, normal (n = 9)",10.4 h
same,"GM exposures vs. normal group, interim PK analysis","[3]; mild and moderate groups, end of stage 1",< 3 fold
same,GM Vz/F lower vs. normal group,[3]; mild group,32.9%
same,GM t½ shorter vs. normal group,[3]; mild group,48.4%
same,decrease in GM AUCinf vs. normal group,[3]; mild group,23.3%
same,decrease in GM Cmax vs. normal group,[3]; mild group,27.6%
same,increase in GM CL/F vs. normal group,[3]; mild group,30.6%
same,"decrease in GM AUCinf,u vs. normal group","[3]; mild group, unbound",19.3%
same,"decrease in GM AUClast,u vs. normal group","[3]; mild group, unbound",19.6%
same,"decrease in GM Cmax,u vs. normal group","[3]; mild group, unbound",23.9%
same,GM Vz/F lower vs. normal group,[3]; moderate group,39.5%
same,GM t½ shorter vs. normal group,[3]; moderate group,44.5%
same,decrease in GM AUCinf vs. normal group,[3]; moderate group,8.6%
same,decrease in GM Cmax vs. normal group,[3]; moderate group,17.2%
same,increase in GM CL/F vs. normal group,[3]; moderate group,9.7%
same,"GM Cmax,u, AUClast,u and AUCinf,u vs. normal group","[3]; moderate group, unbound",similar
same,GM Vz/F lower vs. normal group,[3]; severe group,53.0%
same,GM t½ shorter vs. normal group,[3]; severe group,41.5%
same,change in GM Cmax vs. normal group,[3]; severe group,remained unchanged; also recorded: remained similar
same,decrease in GM CL/F vs. normal group,[3]; severe group,19.1%
same,increase in GM AUCinf vs. normal group,[3]; severe group,24%
same,"increase in GM AUCinf,u vs. normal group","[3]; severe group, unbound",78%
same,"increase in GM AUClast,u vs. normal group","[3]; severe group, unbound",78%
same,"increase in GM Cmax,u vs. normal group","[3]; severe group, unbound",46%
same,"CL/F, GM",[3]; [5],41.8 L/h
same,"CL/F, mean (SD)",[3]; [5],42.6 (9.23) L/h
same,"CL/F, GM",[3]; [6],35.1 L/h
same,"CL/F, mean (SD)",[3]; [6],36.6 (11.4) L/h
same,"CL/F, GM",[3]; [7],32.0 L/h
same,"CL/F, mean (SD)",[3]; [7],36.1 (19.1) L/h
same,"CL/F, GM",[3]; [8],25.9 L/h
same,"CL/F, mean (SD)",[3]; [8],28.2 (11.7) L/h
same,tolerability,"[4]; single dose of 600 mg, tablet formulation",tolerated
same,PK dose linearity,"[4]; tablets, single dose of 200–600 mg",linear

# — paper PMC9291822 (British Journal of Clinical Pharmacology, 2021)
